ChEMBL document CHEMBL1143286, “Discovery of pentacyclic compounds as potent inhibitors of hepatitis C virus NS5B RNA polymerase” (Bioorg Med Chem Lett, 2009)

Experiments:
[1] = Inhibition of HCV BK NS5B polymerase deltaC21 mutant; format: single protein, NS5B polymerase (HCV isolate BK)
Summary of the method: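 Purified NS5B enzyme (BK strain, C-terminal 21-residue truncation) assayed for polymerase activity on heterogeneous template RNA, following a modified version of a previously published procedure.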

Hepatitis C virus [2] = assay: Antiviral activity against HCV assessed as inhibition of viral subgenomic RNA replication in human HuH7 cells by replicon assay in presence of 10% fetal calf serum; format: functional, organism-based, Hepacivirus hominis; conditions: Huh-7
Hepatitis C virus [3] = assay: Antiviral activity against HCV assessed as inhibition of viral subgenomic RNA replication in human HuH7 cells by replicon assay in presence of 50% normal human serum; format: functional, organism-based, Hepacivirus hominis, Huh-7
Hepatitis C virus [4] = assay: Ratio of EC50 for HCV RNA replication in human HuH7 cells in presence of 50% normal human serum to EC50 for HCV RNA replication in human HuH7 cells in presence of 10% fetal calf serum; format: functional, Hepacivirus hominis, Huh-7
Plasma = assay: Protein binding in human plasma; format: ADME, cell-free

Compound	IC50 [1]	EC50 (Hepatitis C virus [2])	EC50 (Hepatitis C virus [3]; Hepatitis C virus, Huh-7)	Ratio EC50 (Hepatitis C virus [4])	Activity (Plasma)	EC50 (Hepatitis C virus [3]; huh-7)
CN(C)C(=O)Cn1c(-c2ccccc2)c(C2CCCCC2)c2ccc(C(=O)O)cc21	430 nM	1540 nM	9850 nM	–	–	–
CN(C)CCN1CCn2c(c(C3CCCCC3)c3ccc(C(=O)O)cc32)-c2ccccc21	28 nM	130 nM	360 nM	–	–	–
CN1CC[C@@H]2c3ccccc3-c3c(C4CCCCC4)c4ccc(C(=O)O)cc4n3C[C@@H]21	20 nM	1200 nM	3800 nM	3	–	–
CN(C)CC(=O)N1CC[C@H]2Cn3c(c(C4CCCCC4)c4ccc(C(=O)O)cc43)-c3ccccc3[C@@H]21	31 nM	170 nM	210 nM	–	–	–
COc1ccc2c(c1)[C@H]1[C@@H](CCN1C(=O)CN(C)C)Cn1c-2c(C2CCCCC2)c2ccc(C(=O)O)cc21	23 nM	32 nM	110 nM	–	–	–
O=C(O)c1ccc2c(C3CCCCC3)c3n(c2c1)C[C@@H]1CCN(CCN2CCCCC2)[C@H]1c1ccccc1-3	11 nM	40 nM	220 nM	–	92%	–
CN(C)CCN1CCn2c(c(C3CCCCC3)c3ccc(C(=O)O)cc32)-c2ccccc2C1	27 nM	140 nM	850 nM	–	–	–
COc1ccc2c(c1)[C@@H]1[C@@H](CCN1CCN(C)C)Cn1c-2c(C2CCCCC2)c2ccc(C(=O)O)cc21	21 nM	150 nM	270 nM	–	–	–
CN(C)CCN1CC[C@H]2Cn3c(c(C4CCCCC4)c4ccc(C(=O)O)cc43)-c3ccccc3[C@@H]21	20 nM	32 nM	98 nM	–	91.5%	–
O=C(O)c1ccc2c(C3CCCCC3)c3n(c2c1)C[C@@H]1CCN(CCCN2CCCCC2)[C@@H]1c1ccccc1-3	11 nM	53 nM	110 nM	–	–	–
COc1ccc2c(c1)[C@H]1[C@@H](CCN1C(=O)OCCN(C)C)Cn1c-2c(C2CCCCC2)c2ccc(C(=O)O)cc21	21 nM	180 nM	225 nM	–	–	–
CN1CC[C@H]2Cn3c(c(C4CCCCC4)c4ccc(C(=O)O)cc43)-c3ccccc3[C@H]21	140 nM	770 nM	2540 nM	3	–	–
CN1CC[C@H]2Cn3c(c(C4CCCCC4)c4ccc(C(=O)O)cc43)-c3ccccc3[C@@H]21	40 nM	830 nM	700 nM	1	–	–
CN(C)[C@H]1C[C@H]2Cn3c(c(C4CCCCC4)c4ccc(C(=O)O)cc43)-c3ccccc3[C@H]2C1	30 nM	130 nM	890 nM	7	–	–
CN(C)CCNC(=O)N1CC[C@H]2Cn3c(c(C4CCCCC4)c4ccc(C(=O)O)cc43)-c3ccccc3[C@@H]21	24 nM	630 nM	480 nM	–	–	–
CN(C)C(=O)CN1CC[C@H]2Cn3c(c(C4CCCCC4)c4ccc(C(=O)O)cc43)-c3ccccc3[C@@H]21	17 nM	78 nM	96 nM	–	–	–
COc1ccc2c(c1)[C@@H]1[C@H](CCN1CCN(C)C)Cn1c-2c(C2CCCCC2)c2ccc(C(=O)O)cc21	312 nM	> 1000 nM	> 1000 nM	–	–	–
CN(C)CCCN1CC[C@H]2Cn3c(c(C4CCCCC4)c4ccc(C(=O)O)cc43)-c3ccccc3[C@@H]21	24 nM	58 nM	80 nM	–	–	–
CN(C)CCN1CC[C@H]2Cn3c(c(C4CCCCC4)c4ccc(C(=O)O)cc43)-c3ccccc3[C@H]21	30 nM	260 nM	620 nM	–	–	–
COc1ccc2c(c1)[C@H]1[C@@H](CCN1CCN(C)C)Cn1c-2c(C2CCCCC2)c2ccc(C(=O)O)cc21 (stereo in doubt; 8b)	8 nM	25 nM	63 nM	2.5	–	–
COc1ccc2c(c1)[C@H]1[C@@H](CCN1CCN(C)C)Cn1c-2c(C2CCCCC2)c2ccc(C(=O)O)cc21 (stereo in doubt; 11)	4 nM	–	–	–	–	49 nM
